Activity calls are given as the source filed them. The calls are words filed in the database; no cut-off is given here.
What was measured:
Hepatocyte = assay: Toxicity in sandwich-cultured Sprague-Dawley rat hepatocytes assessed as inhibition of hepatobiliary transport by measuring biliary excretion index at 5 to 40 uM after 15 mins in presence of d8-TCA by LC-MS/MS analysis; format: cell-based; settings: 0.25 h
Procedure, shortened: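 Sandwich-cultured rat hepatocytes incubated with compound and d8-TCA in standard (Ca2+-containing) or Ca2+-free buffer. Cellular d8-TCA measured, and the biliary excretion index calculated as the fraction of accumulated bile acid excreted into bile. Mean of three independent experiments.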

Salmonella typhimurium = assay: Mutagenicity in Salmonella typhimurium by Ames test; format: toxicity, organism-based; settings: salmonella enterica subsp. enterica serovar typhimurium
[1] = Tmax in Sprague-Dawley rat at 3 mg/kg, po by LC-ESI-MS analysis; format: ADME, organism-based; settings: in vivo
Procedure, shortened: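 SD rats dosed orally (3 or 10 mg/kg) or by intravenous injection (1 mg/kg). Plasma PK parameters derived per route: Cmax, AUC0-t, Tmax, t1/2 and F after oral dosing; CL, AUC0-t, MRT, t1/2 and Vdss after iv dosing. Mean ± SD from three independent experiments (n = 3).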

[2] = biological target: T1, Free fatty acid receptor 1 (Homo sapiens, UniProt O14842); assay: Agonist activity at human GPR40 expressed in human HEK293 cells assessed as increase in intracellular calcium flux after 10 mins by fluorescence assay; format: functional, cell-based
T1 sequence (O14842 whole entry): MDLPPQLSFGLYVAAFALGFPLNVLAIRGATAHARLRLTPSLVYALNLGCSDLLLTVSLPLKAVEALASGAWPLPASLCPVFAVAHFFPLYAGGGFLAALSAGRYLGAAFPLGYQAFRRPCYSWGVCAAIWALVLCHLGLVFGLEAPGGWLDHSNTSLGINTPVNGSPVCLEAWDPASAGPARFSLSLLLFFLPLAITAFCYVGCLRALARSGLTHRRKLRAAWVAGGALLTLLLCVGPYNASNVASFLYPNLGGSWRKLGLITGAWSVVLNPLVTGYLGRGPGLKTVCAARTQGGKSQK
Procedure, shortened: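 Human GPR40 activity read by calcium mobilization to give EC50. Mean ± SD, n = 3.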

Rattus norvegicus [3] = assay: Subacute toxicity in Sprague-Dawley rat assessed as effect on behavior at 50 to 100 mg/kg, po administered once daily for 2 weeks; format: organism-based; settings: in vivo, 336 h
Procedure, shortened: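 SD rats dosed orally once daily for two weeks at 50 mg/kg and 100 mg/kg. Subacute toxicity was assessed over the dosing period from survival rate, behaviour, food intake and organ coefficients.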

[4] = biological target: T1, Free fatty acid receptor 1; assay: Agonist activity at GPR40 (unknown origin); format: functional
Procedure, shortened: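 Human GPR40 activity read by calcium mobilization to give EC50. Emax expressed relative to linoleic acid as 100%. Mean ± SD, n = 3.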

Rattus norvegicus [5] = assay: Antidiabetic activity in Sprague-Dawley rat assessed as reduction in blood glucose AUC (0 to 60 mins) at 10 to 20 mg/kg, po administered 60 mins prior to glucose challenge by OGTT; format: functional, organism-based
Procedure, shortened: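 OGTT in SD rats: compound given orally 60 min before a 3.0 g/kg glucose challenge. Blood glucose followed over time, and AUC0-60min or AUC0-120min calculated versus vehicle group. Mean ± SD, n = 8.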

[6] = biological target: Voltage-gated inwardly rectifying potassium channel KCNH2 (Homo sapiens, UniProt Q12809); assay: Inhibition of human ERG by patch-clamp assay
Sequence of Voltage-gated inwardly rectifying potassium channel KCNH2 (Q12809 whole entry): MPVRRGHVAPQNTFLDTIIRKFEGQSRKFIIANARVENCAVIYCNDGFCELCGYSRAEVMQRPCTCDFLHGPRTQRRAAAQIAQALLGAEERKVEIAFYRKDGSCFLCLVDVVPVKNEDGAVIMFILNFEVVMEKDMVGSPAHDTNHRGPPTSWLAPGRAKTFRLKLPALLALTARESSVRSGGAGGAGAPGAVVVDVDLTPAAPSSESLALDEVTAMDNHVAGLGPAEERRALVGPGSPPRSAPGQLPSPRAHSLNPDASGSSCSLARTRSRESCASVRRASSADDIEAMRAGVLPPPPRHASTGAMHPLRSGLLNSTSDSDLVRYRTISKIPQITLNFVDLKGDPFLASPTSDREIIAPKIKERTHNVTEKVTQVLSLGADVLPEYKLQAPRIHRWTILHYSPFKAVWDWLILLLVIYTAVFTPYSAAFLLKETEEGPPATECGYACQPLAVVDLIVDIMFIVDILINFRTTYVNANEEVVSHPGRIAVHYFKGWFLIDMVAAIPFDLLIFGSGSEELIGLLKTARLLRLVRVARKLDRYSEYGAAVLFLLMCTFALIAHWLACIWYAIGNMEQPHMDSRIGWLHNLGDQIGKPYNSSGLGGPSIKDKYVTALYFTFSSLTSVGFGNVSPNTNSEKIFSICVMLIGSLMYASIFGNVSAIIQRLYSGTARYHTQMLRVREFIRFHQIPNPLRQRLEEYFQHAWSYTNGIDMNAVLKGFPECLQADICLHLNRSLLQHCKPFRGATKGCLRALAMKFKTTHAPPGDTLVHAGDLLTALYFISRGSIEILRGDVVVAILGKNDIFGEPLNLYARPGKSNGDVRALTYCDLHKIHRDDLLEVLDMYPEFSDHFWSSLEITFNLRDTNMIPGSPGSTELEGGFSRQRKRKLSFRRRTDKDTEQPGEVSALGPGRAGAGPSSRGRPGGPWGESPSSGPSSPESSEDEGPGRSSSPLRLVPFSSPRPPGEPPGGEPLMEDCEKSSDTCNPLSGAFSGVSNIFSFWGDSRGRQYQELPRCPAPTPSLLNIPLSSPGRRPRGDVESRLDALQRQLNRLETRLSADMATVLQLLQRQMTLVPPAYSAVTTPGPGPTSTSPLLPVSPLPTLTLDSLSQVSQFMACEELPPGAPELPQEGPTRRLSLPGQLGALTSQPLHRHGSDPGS
Procedure, shortened: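 hERG K+ channel inhibition measured by patch clamp to give IC50.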

Cytochrome P450 2B6 = biological target: T2, Cytochrome P450 2B6 (Homo sapiens, UniProt P20813); assay: Inhibition of CYP2B6 (unknown origin); format: ADME
T2 sequence (P20813 whole entry): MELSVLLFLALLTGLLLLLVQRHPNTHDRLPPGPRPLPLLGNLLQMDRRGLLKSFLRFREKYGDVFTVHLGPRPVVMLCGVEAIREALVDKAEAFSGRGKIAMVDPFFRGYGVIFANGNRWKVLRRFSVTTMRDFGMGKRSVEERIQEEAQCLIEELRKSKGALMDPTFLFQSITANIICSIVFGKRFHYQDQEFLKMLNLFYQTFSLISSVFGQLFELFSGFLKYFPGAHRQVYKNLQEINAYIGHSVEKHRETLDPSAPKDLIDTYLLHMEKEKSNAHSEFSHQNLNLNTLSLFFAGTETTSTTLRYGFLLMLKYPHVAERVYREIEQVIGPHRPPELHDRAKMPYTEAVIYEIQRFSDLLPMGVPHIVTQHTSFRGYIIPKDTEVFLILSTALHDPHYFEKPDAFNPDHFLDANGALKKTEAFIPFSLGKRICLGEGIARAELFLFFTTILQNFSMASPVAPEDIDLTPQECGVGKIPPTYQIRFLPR

[7] = biological target: T3, Solute carrier organic anion transporter family member 1B1 (Homo sapiens, UniProt Q9Y6L6); assay: Inhibition of human OATP1BA
T3 sequence (Q9Y6L6 whole entry): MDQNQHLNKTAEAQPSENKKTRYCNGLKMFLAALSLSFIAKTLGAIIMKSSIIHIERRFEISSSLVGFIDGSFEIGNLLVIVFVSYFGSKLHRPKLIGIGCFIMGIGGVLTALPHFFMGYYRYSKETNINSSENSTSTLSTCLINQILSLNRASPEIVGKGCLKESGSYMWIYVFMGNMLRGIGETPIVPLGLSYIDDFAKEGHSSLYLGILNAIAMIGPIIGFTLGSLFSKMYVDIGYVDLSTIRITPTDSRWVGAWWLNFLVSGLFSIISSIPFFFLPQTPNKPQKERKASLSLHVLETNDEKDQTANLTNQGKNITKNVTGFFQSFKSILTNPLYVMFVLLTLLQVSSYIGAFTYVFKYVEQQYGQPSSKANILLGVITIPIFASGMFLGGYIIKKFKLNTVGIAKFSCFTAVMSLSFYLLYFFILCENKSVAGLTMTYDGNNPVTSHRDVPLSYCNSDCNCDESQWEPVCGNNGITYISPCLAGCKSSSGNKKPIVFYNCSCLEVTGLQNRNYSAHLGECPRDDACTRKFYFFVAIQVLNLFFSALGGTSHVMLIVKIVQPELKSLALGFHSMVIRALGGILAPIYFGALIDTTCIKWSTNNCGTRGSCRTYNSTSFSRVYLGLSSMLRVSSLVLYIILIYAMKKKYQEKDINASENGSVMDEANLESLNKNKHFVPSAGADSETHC

[8] = biological target: T4, Solute carrier organic anion transporter family member 1B3 (Homo sapiens, UniProt Q9NPD5); assay: Inhibition of human OATP1B3; format: ADME
T4 sequence (Q9NPD5 whole entry): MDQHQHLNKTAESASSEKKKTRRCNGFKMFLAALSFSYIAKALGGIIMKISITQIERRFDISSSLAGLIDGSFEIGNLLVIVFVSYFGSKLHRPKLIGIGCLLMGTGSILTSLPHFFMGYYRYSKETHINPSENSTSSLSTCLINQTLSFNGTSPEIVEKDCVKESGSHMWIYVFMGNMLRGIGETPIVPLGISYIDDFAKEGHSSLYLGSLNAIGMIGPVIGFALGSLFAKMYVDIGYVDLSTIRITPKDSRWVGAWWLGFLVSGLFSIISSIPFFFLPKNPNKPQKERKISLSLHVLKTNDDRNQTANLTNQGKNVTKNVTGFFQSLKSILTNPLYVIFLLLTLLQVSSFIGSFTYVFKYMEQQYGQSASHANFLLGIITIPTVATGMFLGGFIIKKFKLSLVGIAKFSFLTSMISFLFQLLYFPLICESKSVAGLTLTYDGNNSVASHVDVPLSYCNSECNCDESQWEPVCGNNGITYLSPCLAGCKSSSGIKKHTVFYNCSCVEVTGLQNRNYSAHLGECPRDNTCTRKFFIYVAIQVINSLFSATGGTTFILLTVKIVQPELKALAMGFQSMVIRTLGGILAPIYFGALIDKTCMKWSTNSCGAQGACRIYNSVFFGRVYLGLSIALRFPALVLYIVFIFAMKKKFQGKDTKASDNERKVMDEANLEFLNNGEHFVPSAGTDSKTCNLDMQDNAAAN

Structure (SMILES): CC#C[C@@H](CC(=O)O)c1ccc(OC[C@H]2COc3ccc(Cl)cc3O2)cc1
- Activity (Hepatocyte): Non-Toxic
- Activity (Salmonella typhimurium): Non-Toxic
- Tmax [1]: 3 h
- EC50 [2]: 0.05 µM
- Activity (Rattus norvegicus [3]): Non-Toxic
- EC50 [4]: 0.046 µM
- Activity (Rattus norvegicus [5]): Active
- IC50 [6]: > 40 µM
- IC50 (Cytochrome P450 2B6): 84.7 µM
- IC50 [7]: > 100 µM
- IC50 [8]: 39.5 µM

— ChEMBL document CHEMBL4261634, “Design and optimization of 2,3-dihydrobenzo[b][1,4]dioxine propanoic acids as novel GPR40 agonists with improved pharmacokinetic and safety profiles” (Bioorg Med Chem, 2018)
